# Experimental data reported in ChEMBL document CHEMBL2086286, “Synthesis, antitumor, cytotoxic and antioxidant evaluation of some new pyrazolotriazines attached to antipyrine moiety” (Eur J Med Chem, 2012).
# “And” between values parts separate entries of the source, which are not always exact repeats. Identical values can stand only once. The source made the active and inactive calls. The calls are words filed in the database; no cut-off is given here.
# Test system: Nucleic Acid
# Experiment: Protective activity against bleomycin-iron complex-induced DNA damage at 0.1 mg/ml after 1 hr
# Assay type: nucleic-acid assay
# Details: not given
# How it was run: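 Final reaction mixture: DNA 0.2 mg/mL, bleomycin 0.05 mg/mL, FeCl3 0.025 mM, MgCl2 5 mM, KH2PO4/KOH pH 7.0 30 mM, and test sample 0.1 mg/mL (in MeOH) or ascorbic acid 0.24 mM. Incubated 1 h at 37 °C, stopped with EDTA. DNA damage measured by adding 1% TBA and 25% HCl, heating 15 min at 80 °C, then reading absorbance.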
row,Compound,Activity
1,Cc1[nH]nc(NN=C2C(=O)CCCC2=O)c1/N=N/c1c(C)n(C)n(-c2ccccc2)c1=O,Active
2,Cc1nn2c3c(nnc2c1/N=N/c1c(C)n(C)n(-c2ccccc2)c1=O)C(=O)CCC3,Active
3,Cc1[nH]nc(N/N=C(\SC#N)C(=O)c2ccccc2)c1/N=N/c1c(C)n(C)n(-c2ccccc2)c1=O,Active
4,CC(=N)/C(C#N)=N\Nc1c(C)n(C)n(-c2ccccc2)c1=O,Active

# Test system: HepG2
# Experiment: Cytotoxicity against human HepG2 cells after 96 hrs by MTT assay
# Assay type: functional, cell-based
# Details: HepG2, 96 h
row,Compound,IC50 [µg/mL]
1,Cc1[nH]nc(N/N=C(\C#N)c2nc3ccccc3s2)c1/N=N/c1c(C)n(C)n(-c2ccccc2)c1=O,179
2,Cc1[nH]nc(NN=C2C(=O)CCCC2=O)c1/N=N/c1c(C)n(C)n(-c2ccccc2)c1=O,16.2
3,Cc1nn2c(N)c(-c3nc4ccccc4s3)nnc2c1/N=N/c1c(C)n(C)n(-c2ccccc2)c1=O,225
4,Cc1[nH]nc(-n2nc(C(=O)c3ccccc3)sc2=N)c1/N=N/c1c(C)n(C)n(-c2ccccc2)c1=O,186
5,Cc1[nH]nc(N/N=C(/C#N)C(N)=C(C#N)C#N)c1/N=N/c1c(C)n(C)n(-c2ccccc2)c1=O,148
6,CC(=O)C(=NNc1n[nH]c(C)c1/N=N/c1c(C)n(C)n(-c2ccccc2)c1=O)C(C)=O,174
7,Cc1nn2c3c(nnc2c1/N=N/c1c(C)n(C)n(-c2ccccc2)c1=O)C(=O)CCC3,55.3
8,CC(=N)c1nnc2c(/N=N/c3c(C)n(C)n(-c4ccccc4)c3=O)c(C)nn2c1N,139
9,Cc1[nH]nc(N/N=C(\SC#N)C(=O)c2ccccc2)c1/N=N/c1c(C)n(C)n(-c2ccccc2)c1=O,95.3
10,CC(=N)/C(C#N)=N\Nc1c(C)n(C)n(-c2ccccc2)c1=O,8.3
11,CCOC(=O)c1nnc2c(/N=N/c3c(C)n(C)n(-c4ccccc4)c3=O)c(C)nn2c1N,268

# Test system: MCF7
# Experiment: Cytotoxicity against human MCF7 cells after 96 hrs by MTT assay
# Assay type: functional, cell-based
# Details: MCF7, 96 h
row,Compound,IC50 [µg/mL]
1,Cc1[nH]nc(N/N=C(\C#N)c2nc3ccccc3s2)c1/N=N/c1c(C)n(C)n(-c2ccccc2)c1=O,164
2,Cc1[nH]nc(NN=C2C(=O)CCCC2=O)c1/N=N/c1c(C)n(C)n(-c2ccccc2)c1=O,29.9
3,Cc1nn2c(N)c(-c3nc4ccccc4s3)nnc2c1/N=N/c1c(C)n(C)n(-c2ccccc2)c1=O,186
4,Cc1[nH]nc(-n2nc(C(=O)c3ccccc3)sc2=N)c1/N=N/c1c(C)n(C)n(-c2ccccc2)c1=O,210
5,Cc1[nH]nc(N/N=C(/C#N)C(N)=C(C#N)C#N)c1/N=N/c1c(C)n(C)n(-c2ccccc2)c1=O,192
6,CC(=O)C(=NNc1n[nH]c(C)c1/N=N/c1c(C)n(C)n(-c2ccccc2)c1=O)C(C)=O,214
7,Cc1nn2c3c(nnc2c1/N=N/c1c(C)n(C)n(-c2ccccc2)c1=O)C(=O)CCC3,68.2
8,CC(=N)c1nnc2c(/N=N/c3c(C)n(C)n(-c4ccccc4)c3=O)c(C)nn2c1N,152
9,Cc1[nH]nc(N/N=C(\SC#N)C(=O)c2ccccc2)c1/N=N/c1c(C)n(C)n(-c2ccccc2)c1=O,101
10,CC(=N)/C(C#N)=N\Nc1c(C)n(C)n(-c2ccccc2)c1=O,15.1
11,CCOC(=O)c1nnc2c(/N=N/c3c(C)n(C)n(-c4ccccc4)c3=O)c(C)nn2c1N,420

# Test system: not listed separately
# Experiment: Antioxidant activity assessed as ABTS free radical scavenging activity at 1 mg/mL by spectroscopic analysis
# Assay type: functional
# Details: not given
# How it was run: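 ABTS radical cation generated by reacting ABTS with MnO2 (25 mg/mL) in phosphate buffer pH 7, then centrifuged and filtered. Absorbance read at 734 nm before and after adding test sample (1 mg/mL in MeOH/buffer 1:1). % inhibition = [A(control) − A(test)]/A(control) × 100. Ascorbic acid (2 mM) as positive control; solvent blank without ABTS.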
row,Compound,inhibition [%]
1,Cc1[nH]nc(N/N=C(\C#N)c2nc3ccccc3s2)c1/N=N/c1c(C)n(C)n(-c2ccccc2)c1=O,19.3
2,Cc1[nH]nc(NN=C2C(=O)CCCC2=O)c1/N=N/c1c(C)n(C)n(-c2ccccc2)c1=O,40
3,Cc1nn2c(N)c(-c3nc4ccccc4s3)nnc2c1/N=N/c1c(C)n(C)n(-c2ccccc2)c1=O,17.2
4,Cc1[nH]nc(-n2nc(C(=O)c3ccccc3)sc2=N)c1/N=N/c1c(C)n(C)n(-c2ccccc2)c1=O,15.7
5,Cc1[nH]nc(N/N=C(/C#N)C(N)=C(C#N)C#N)c1/N=N/c1c(C)n(C)n(-c2ccccc2)c1=O,9.86
6,CC(=O)C(=NNc1n[nH]c(C)c1/N=N/c1c(C)n(C)n(-c2ccccc2)c1=O)C(C)=O,25.8
7,Cc1nn2c3c(nnc2c1/N=N/c1c(C)n(C)n(-c2ccccc2)c1=O)C(=O)CCC3,52.5
8,CC(=N)c1nnc2c(/N=N/c3c(C)n(C)n(-c4ccccc4)c3=O)c(C)nn2c1N,24.4
9,Cc1[nH]nc(N/N=C(\SC#N)C(=O)c2ccccc2)c1/N=N/c1c(C)n(C)n(-c2ccccc2)c1=O,17.6
10,CC(=N)/C(C#N)=N\Nc1c(C)n(C)n(-c2ccccc2)c1=O,80.9
11,CCOC(=O)c1nnc2c(/N=N/c3c(C)n(C)n(-c4ccccc4)c3=O)c(C)nn2c1N,17.6

# Test system: not listed separately
# Experiment: Cytotoxicity against mouse EAC after 2 hrs by trypan blue staining based hemocytometer analysis
# Assay type: functional, Ehrlich
# Details: not given
# How it was run: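 Ehrlich ascites cells aspirated aseptically from the peritoneal cavity of a donor animal. Held in RPMI with 10% FBS at 37 °C, 5% CO2 for 2 h with compound at 25, 50 and 100 µg, final DMSO 0.1%. Dead cells counted by trypan blue staining on a hemocytometer; DMSO-only control viability exceeded 95%. 5-Fluorouracil as reference.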
Compound,ED25 [µg],ED100 [µg]
Cc1[nH]nc(N/N=C(\C#N)c2nc3ccccc3s2)c1/N=N/c1c(C)n(C)n(-c2ccccc2)c1=O,11.17,70.8
Cc1[nH]nc(NN=C2C(=O)CCCC2=O)c1/N=N/c1c(C)n(C)n(-c2ccccc2)c1=O,0.88,80
Cc1nn2c(N)c(-c3nc4ccccc4s3)nnc2c1/N=N/c1c(C)n(C)n(-c2ccccc2)c1=O,26.63,64
Cc1[nH]nc(-n2nc(C(=O)c3ccccc3)sc2=N)c1/N=N/c1c(C)n(C)n(-c2ccccc2)c1=O,39.36,60.5
Cc1[nH]nc(N/N=C(/C#N)C(N)=C(C#N)C#N)c1/N=N/c1c(C)n(C)n(-c2ccccc2)c1=O,64.48,38
CC(=O)C(=NNc1n[nH]c(C)c1/N=N/c1c(C)n(C)n(-c2ccccc2)c1=O)C(C)=O,15.59,70
Cc1nn2c3c(nnc2c1/N=N/c1c(C)n(C)n(-c2ccccc2)c1=O)C(=O)CCC3,0.67,91.4
CC(=N)c1nnc2c(/N=N/c3c(C)n(C)n(-c4ccccc4)c3=O)c(C)nn2c1N,14.38,70.1
Cc1[nH]nc(N/N=C(\SC#N)C(=O)c2ccccc2)c1/N=N/c1c(C)n(C)n(-c2ccccc2)c1=O,26.92,65.2
CC(=N)/C(C#N)=N\Nc1c(C)n(C)n(-c2ccccc2)c1=O,0.46,97.2
CCOC(=O)c1nnc2c(/N=N/c3c(C)n(C)n(-c4ccccc4)c3=O)c(C)nn2c1N,28.02,65.3

# Same assay, conditions: ehrlich
row,Compound,IC50
1,Cc1[nH]nc(N/N=C(\C#N)c2nc3ccccc3s2)c1/N=N/c1c(C)n(C)n(-c2ccccc2)c1=O,95 µg and 56.4 µg
2,Cc1[nH]nc(NN=C2C(=O)CCCC2=O)c1/N=N/c1c(C)n(C)n(-c2ccccc2)c1=O,98.8 µg and 63.3 µg
3,Cc1nn2c(N)c(-c3nc4ccccc4s3)nnc2c1/N=N/c1c(C)n(C)n(-c2ccccc2)c1=O,93.8 µg and 49 µg
4,Cc1[nH]nc(-n2nc(C(=O)c3ccccc3)sc2=N)c1/N=N/c1c(C)n(C)n(-c2ccccc2)c1=O,90.7 µg
5,CC(=O)C(=NNc1n[nH]c(C)c1/N=N/c1c(C)n(C)n(-c2ccccc2)c1=O)C(C)=O,95 µg and 54.1 µg
6,Cc1nn2c3c(nnc2c1/N=N/c1c(C)n(C)n(-c2ccccc2)c1=O)C(=O)CCC3,99 µg and 80.2 µg
7,CC(=N)c1nnc2c(/N=N/c3c(C)n(C)n(-c4ccccc4)c3=O)c(C)nn2c1N,95.5 µg and 55 µg
8,Cc1[nH]nc(N/N=C(\SC#N)C(=O)c2ccccc2)c1/N=N/c1c(C)n(C)n(-c2ccccc2)c1=O,94.3 µg and 48.1 µg
9,CC(=N)/C(C#N)=N\Nc1c(C)n(C)n(-c2ccccc2)c1=O,100 µg
10,CCOC(=O)c1nnc2c(/N=N/c3c(C)n(C)n(-c4ccccc4)c3=O)c(C)nn2c1N,94 µg and 47 µg

# Test system: WI-38
# Experiment: Cytotoxicity against human WI38 cells after 96 hrs by MTT assay
# Assay type: functional, cell-based
# Details: WI-38, 96 h
row,Compound,IC50 [µg/mL]
1,Cc1[nH]nc(N/N=C(\C#N)c2nc3ccccc3s2)c1/N=N/c1c(C)n(C)n(-c2ccccc2)c1=O,169
2,Cc1[nH]nc(NN=C2C(=O)CCCC2=O)c1/N=N/c1c(C)n(C)n(-c2ccccc2)c1=O,19.8
3,Cc1nn2c(N)c(-c3nc4ccccc4s3)nnc2c1/N=N/c1c(C)n(C)n(-c2ccccc2)c1=O,199
4,Cc1[nH]nc(-n2nc(C(=O)c3ccccc3)sc2=N)c1/N=N/c1c(C)n(C)n(-c2ccccc2)c1=O,171
5,Cc1[nH]nc(N/N=C(/C#N)C(N)=C(C#N)C#N)c1/N=N/c1c(C)n(C)n(-c2ccccc2)c1=O,176
6,CC(=O)C(=NNc1n[nH]c(C)c1/N=N/c1c(C)n(C)n(-c2ccccc2)c1=O)C(C)=O,189
7,Cc1nn2c3c(nnc2c1/N=N/c1c(C)n(C)n(-c2ccccc2)c1=O)C(=O)CCC3,53
8,CC(=N)c1nnc2c(/N=N/c3c(C)n(C)n(-c4ccccc4)c3=O)c(C)nn2c1N,175
9,Cc1[nH]nc(N/N=C(\SC#N)C(=O)c2ccccc2)c1/N=N/c1c(C)n(C)n(-c2ccccc2)c1=O,92.8
10,CC(=N)/C(C#N)=N\Nc1c(C)n(C)n(-c2ccccc2)c1=O,13.8
11,CCOC(=O)c1nnc2c(/N=N/c3c(C)n(C)n(-c4ccccc4)c3=O)c(C)nn2c1N,367

# Test system: Vero
# Experiment: Cytotoxicity against African green monkey Vero cells after 96 hrs by MTT assay
# Assay type: cell-based
# Details: Chlorocebus sabaeus
row,Compound,IC50 [µg/mL]
1,Cc1[nH]nc(N/N=C(\C#N)c2nc3ccccc3s2)c1/N=N/c1c(C)n(C)n(-c2ccccc2)c1=O,181
2,Cc1[nH]nc(NN=C2C(=O)CCCC2=O)c1/N=N/c1c(C)n(C)n(-c2ccccc2)c1=O,24.8
3,Cc1nn2c(N)c(-c3nc4ccccc4s3)nnc2c1/N=N/c1c(C)n(C)n(-c2ccccc2)c1=O,244
4,Cc1[nH]nc(-n2nc(C(=O)c3ccccc3)sc2=N)c1/N=N/c1c(C)n(C)n(-c2ccccc2)c1=O,210
5,Cc1[nH]nc(N/N=C(/C#N)C(N)=C(C#N)C#N)c1/N=N/c1c(C)n(C)n(-c2ccccc2)c1=O,212
6,CC(=O)C(=NNc1n[nH]c(C)c1/N=N/c1c(C)n(C)n(-c2ccccc2)c1=O)C(C)=O,199
7,Cc1nn2c3c(nnc2c1/N=N/c1c(C)n(C)n(-c2ccccc2)c1=O)C(=O)CCC3,61.1
8,CC(=N)c1nnc2c(/N=N/c3c(C)n(C)n(-c4ccccc4)c3=O)c(C)nn2c1N,164
9,Cc1[nH]nc(N/N=C(\SC#N)C(=O)c2ccccc2)c1/N=N/c1c(C)n(C)n(-c2ccccc2)c1=O,96.8
10,CC(=N)/C(C#N)=N\Nc1c(C)n(C)n(-c2ccccc2)c1=O,10
11,CCOC(=O)c1nnc2c(/N=N/c3c(C)n(C)n(-c4ccccc4)c3=O)c(C)nn2c1N,284
